High-throughput results (PubChem)
In the library only some 2.7% were active in any assay of this set; here they are far more common.
HNF4A DNA FP: change in binding of human HNF4 alpha to DNA; P41235; HNF4a-FITC DNA binding, fluorescence polarization, 1 h; activity change, % at 10 µM; 360,000 tested, 0.3% active; AID 1224865; in the data active = activity change above about 30%, passing the limit was not always enough
Rpn11 inh: blocks the human proteasome subunit Rpn11; O00487; human 26S proteasome, Ub4-pepOG fluorescence polarization; 20S core pre-blocked with epoxomicin; inhibition, % at 20 µM; 360,000 tested, 0.59% active;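 active = inhibition at 20 µM, scaled to each plate's controls, above about 33%, limit read from the data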
TPT1 inh: inhibitors of Candida albicans tRNA 2'-phosphotransferase TPT1; recombinant caTPT1, FP RNA substrate dephosphorylation; inhibition, % at 5 µM; 300,000 tested, 0.81% active; AID 1962;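 active = inhibition above the mean of all tested compounds plus 3 SD, set per screening campaign, cut at about 24% in these data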;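 note: plate controls were DMSO alone for no effect and ferristatin control at 100 nM for full effect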
NadD inh: blocks S. aureus nicotinate mononucleotide adenylyltransferase | 360,000 tested, 0.78% active | inhibition, % at 20 µM | purified NadD enzyme, colorimetric absorbance read-out | AID 602399; in the data active = inhibition above about 26%
CSN inh: inhibitors of human CSN-mediated cullin deneddylation. Q92905. 360,000 tested, 0.38% active. inhibition, % at 12.5 µM. AID 651999. Purified CSN, SCF-Nedd8-OG deneddylation, fluorescence polarization;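 active = pattern-corrected inhibition above about 35%, with an unprinted fluorescence ratio check between 0.5 and 1.5, limit read from the data, passing the limit was not always enough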;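 note: 0% = enzyme with substrate and 100% = substrate without enzyme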
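Assay system: purified human Csn5 enzyme expressed in HEK293T cells; Input: 0.24 nM Csn5 enzyme, final concentration; Reagent: 10 nM SCFSkp2-Nedd8OG; Compound dosing: 12.5 µM single point; Times: reaction 90 min, room temperature; Technique: fluorescence polarization readout.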
PP1 inh: PP1-alpha (human) inhibition in PP5 counter-screen; purified PP1alpha, OMFP fluorescence; inhibition, % at 6.7 µM; 320,000 tested, 0.9% active; AID 2235;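 active = inhibition above the mean inhibition of all tested compounds plus 3 SD, computed separately for each screening campaign, cut at about 15% in these data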
Target sequence (P62136 whole entry, looked up): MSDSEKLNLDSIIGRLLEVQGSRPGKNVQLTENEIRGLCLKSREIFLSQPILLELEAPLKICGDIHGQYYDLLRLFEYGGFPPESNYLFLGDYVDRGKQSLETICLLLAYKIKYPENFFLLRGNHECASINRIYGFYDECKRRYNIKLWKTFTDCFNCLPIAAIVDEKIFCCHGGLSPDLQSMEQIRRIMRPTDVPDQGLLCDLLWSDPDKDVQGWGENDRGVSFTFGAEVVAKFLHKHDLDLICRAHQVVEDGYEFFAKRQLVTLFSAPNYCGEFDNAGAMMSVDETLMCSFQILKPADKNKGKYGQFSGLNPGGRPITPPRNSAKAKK
NadD inh conf: confirmation of Staphylococcus aureus NadD inhibitors; shares compounds with NadD inh; purified S. aureus NadD, colorimetric enzyme assay; inhibition, % at 20 µM; 2,000 tested, 13% active; AID 624309; in the data active = inhibition mostly above about 42%, no sharp cut-off; inactive = mostly below about 42%
* hit, by the source's call; x = no result given.

SMILES	HNF4A DNA FP	Rpn11 inh	TPT1 inh	NadD inh	CSN inh	PP1 inh	NadD inh conf
COc1ccccc1NS(=O)(=O)c1cccc(C(=O)NCC(c2cccs2)N(C)C)c1 (centres undefined)	6	10	x	-1	2	x	x
CC(C)C[C@@H](CN1CCC[C@H]1CN1C(=O)C(=O)NC[C@@H]1Cc1ccccc1)N1C[C@H](Cc2ccccc2)N(CC2CCCCCC2)C(=O)C1=O	-3	x	x	40*	11	x	25
COC(=O)[C@]12CCCCC=C1N(Cc1cccc3ccccc13)C(=O)[C@H](CC(=O)NCc1ccc(OC)c(OC)c1)C2	-1	x	x	-7	5	x	x
Cn1c2c(c3ccccc31)CCN1CCC[C@]21c1ccccc1	5	1	3	1	2	1	x
COCCCNC(=S)N(CCO)Cc1cc2cc3c(cc2[nH]c1=O)OCO3	0	2	x	6	4	x	x
COc1ccc(Cl)cc1C(=O)NNC(=S)NC(=O)c1cc(-c2ccc(Cl)cc2)nc2ccccc12	1	15	-2	72*	2	-1	18
O=C(NNC(=O)c1cc2cc(Br)ccc2oc1=O)c1ccc(O)cc1O	1	0	0	29*	54	4	58*
Cc1ccc(OCc2ccc(C(=O)Nc3nc4ccccc4n3Cc3ccccc3)o2)c([N+](=O)[O-])c1	2	3	-2	34*	-2	1	7
O=C1N=C(N2CCOCC2)S/C1=C/c1ccc(-c2ccccc2Cl)o1	-41	1	2	-4	3	0	x
Cc1sc(NC(=O)c2cc(-c3ccc(Cl)cc3)nc3ccccc23)c(C(N)=O)c1C	-1	-4	0	33*	7	8	6
O=C(N/N=C/c1ccccn1)c1cc(-c2ccc(Cl)cc2)nc2ccccc12	-3	2	2	31*	2	0	6
COc1ccc(Cn2c(-c3ccc(OC)cc3)nc3c(c(=O)c4ccccc4n3C)c2=O)cc1	x	x	-2	x	x	15	x
COc1ccccc1OCC(=O)NNC(=O)CSC(=S)N1CCCC1	2	-6	x	-2	3	-5	x
CC(=O)Oc1ccc(C(=O)[C@H]2[C@H]3C(=O)N(c4ccc5ccccc5c4)C(=O)[C@H]3[C@@H]3C=CC=NN32)cc1	14	30	7	40*	14	3	16
O=c1/c(=C\c2cccc(O)c2)sc2nc(-c3ccccc3)c(-c3ccccc3)n12	1	3	0	35*	4	5	-1
COc1ccccc1C(NC(=O)C1CCN(CCc2ccc(Br)cc2)CC1)c1ccccn1 (centres undefined)	-3	3	x	-7	-1	x	x
COc1cccc(OCc2cc(/C=N/Nc3ccc(C(=O)O)cc3)ccc2OC)c1	5	5	5	46*	6	7	53*
COc1ccc(NC(=O)CSC2=C(C#N)C(c3ccco3)C(C(=O)Nc3nc4ccccc4s3)=C(C)N2)cc1 (centres undefined)	15	33	5	38*	0	4	11
C[C@H](CO)N1C[C@H](C)[C@@H](CN(C)S(=O)(=O)c2ccc(-c3ccccc3)cc2)OCc2cn(nn2)CCCC1=O	3	-5	x	2	1	x	x
C#CCCc1cocc1/C=[N+](\[O-])c1ccc(C(=O)OCC)cc1	9	18	x	42*	13	2	31
O=S(=O)(c1ccccc1)N1CCN(c2nc(-c3cccnc3)nc3ccccc23)CC1	2	1	x	6	2	x	x
Cc1ccc([N+](=O)[O-])cc1-c1ccc(/C=C(\C#N)c2[nH]nc(N)c2C#N)o1	5	0	2	28*	40	14	5
CCN(CC)c1ccc(/C=N/NC(=O)Cc2cccs2)cc1	2	-1	-1	-5	5	-2	x
CC(C)(CNc1ccc(S(=O)(=O)C(F)(F)F)cc1[N+](=O)[O-])N1CCOCC1	4	-2	2	-3	-3	3	x
COC1OC(COCc2ccccc2)C(N)C(OCc2ccccc2)C1OCc1ccccc1 (centres undefined)	-4	1	x	-6	1	x	x
SMILES	HNF4A DNA FP	Rpn11 inh	TPT1 inh	NadD inh	CSN inh	PP1 inh	NadD inh conf
CCCCC1=CC2=CC(=O)C(C)(OC(=O)CCc3ccccc3)C(=O)C2=CO1 (centres undefined)	24	28	16	66*	30	5	39*
COc1ccc(Cl)cc1N1C(=O)CN(Cc2cc(OC)c(OC)c(OC)c2)C1=S	3	4	-2	-1	2	0	x
O=C(Cc1cccs1)NC(c1ccccc1)c1ccccc1	2	1	-4	-3	-4	-2	x
Cc1nc2c(c(=O)c3ccccc3n2C)c(=O)n1C1CCCCCC1	4	2	-1	28	-2	-1	x
CC(C)[C@]1(c2ccc(Cl)cc2)ON(c2ccccc2C(F)(F)F)C1=O	x	x	x	x	x	-5	x
Cc1c(Cl)ccc2c(C(=O)Nc3cc(C(C)(C)C)on3)cc(-c3ccccn3)nc12	1	12	1	34*	0	-1	11
O=C(Nc1ccc(S(=O)(=O)N2CCOCC2)cc1)c1ccc(Cl)cc1Cl	2	-16	2	-4	0	-2	x
Cc1ccc(-c2csc(N3CCN(S(=O)(=O)c4ccc5c(c4)NC(=O)CO5)CC3)n2)cc1	-3	4	0	39*	1	-1	8
O=C(O)c1cc2nc(-c3ccccc3)cc(-c3ccccc3)n2n1	-3	-2	5	-1	-6	3	x
CC1CC(C)CN(S(=O)(=O)c2ccc(C(=O)N3CCOCC3)cc2)C1 (centres undefined)	1	1	-1	-2	-1	0	x
COc1ccccc1C(=O)NNC(=S)NC(=O)c1sc2ccccc2c1Cl	-4	27	0	64*	-8	5	11
O=C(C(=O)N1CCCCCC1)c1c[nH]c2ccccc12	-1	-1	x	-3	-4	x	x
CC(=O)N1c2ccc(S(=O)(=O)NCCC(=O)Nc3ccc(OC(F)(F)F)cc3)cc2CC1C (centres undefined)	2	7	1	-5	1	0	x
COc1ccc(C2C(C#N)=C3NC(=O)c4c(sc5c4CCCCC5)N3C3=C2C(=O)CC(C)(C)C3)cc1 (centres undefined)	11	36	23	61*	18	16*	25
O=C1/C(=C/c2cccnc2)SC(=S)N1CC1CCCO1 (centres undefined)	1	-1	-2	6	-2	-1	x
COc1cccc(NC(=O)C2CCN(S(=O)(=O)c3ccc4[nH]c(=O)ccc4c3)CC2)c1	1	-1	2	-3	2	-1	x
O=C(Nc1ccccc1)C(=O)c1c[nH]c2ccccc12	-2	1	2	-8	2	-7	x
